Where “and” joins values, the source holds several entries; their conditions need not be identical. Identical values can stand only once.
Columns and labels:
[1] = system: 1A9/ptx-22; test: (§1) Inhibitory concentration against beta-tubulin mutant 1A9PTX22 cell line; type: functional, cell-based; conditions: Homo sapiens
[2] = system: 1A9/ptx-22; test: as §1; type: functional, cell-based; conditions: Homo sapiens; remark: listed apart in the source
[3] = system: 1A9/ptx-10; test: (§2) Inhibitory concentration against beta-tubulin mutant 1A9PTX10 cell growth; type: functional, cell-based; conditions: Homo sapiens
[4] = target: Tubulin beta-4B chain (Homo sapiens) (UniProt P68371); test: Percent […] of tubulin by the compound; type: functional
Sequence of Tubulin beta-4B chain (Homo sapiens) (P68371 whole entry): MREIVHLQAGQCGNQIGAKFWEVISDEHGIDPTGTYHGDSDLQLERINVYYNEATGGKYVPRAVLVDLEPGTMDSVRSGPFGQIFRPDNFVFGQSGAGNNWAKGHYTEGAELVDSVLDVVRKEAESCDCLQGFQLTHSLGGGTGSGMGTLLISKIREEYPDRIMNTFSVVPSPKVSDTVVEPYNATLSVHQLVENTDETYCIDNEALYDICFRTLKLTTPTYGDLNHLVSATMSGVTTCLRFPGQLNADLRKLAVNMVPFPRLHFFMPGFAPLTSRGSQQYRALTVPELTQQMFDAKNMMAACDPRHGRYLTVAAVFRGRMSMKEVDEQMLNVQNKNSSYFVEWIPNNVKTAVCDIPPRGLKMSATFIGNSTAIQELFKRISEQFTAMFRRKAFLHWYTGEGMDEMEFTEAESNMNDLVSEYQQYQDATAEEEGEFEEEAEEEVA
How it was run: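 Tubulin polymerization was read as percent polymerization, with test drug at 100 µM and a 90 min incubation.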

[5] = system: 1A9; test: Inhibitory concentration against ovarian carcinoma 1A9 cell growth; type: functional, cell-based; conditions: Homo sapiens
[6] = system: 1A9/ptx-10; test: as §2; type: functional, cell-based; conditions: Homo sapiens; remark: listed apart in the source
[7] = system: Bacteria; test: Minimum inhibitory concentration against bacterial strains; type: functional
[8] = target: Somatostatin receptor; test: Binding affinity for SRIF (somatostatin) receptor; type: protein assay
[9] = system: Nucleic Acid; test: Binding affinity towards DNA extracted from MOLT-4 cells; type: cell-free; conditions: Homo sapiens
[10] = system: OVCAR-3; test: Cytotoxicity by measuring inhibitory concentration against ovcar-3 tumor cell line; type: functional, cell-based, Homo sapiens

| SMILES | IC50 [1] [µM] | IC50 [2] [µM] | IC50 [3] [µM] | IC50 [5] [µM] | IC50 [6] [µM] | also measured |
| --- | --- | --- | --- | --- | --- | --- |
| C/C(=C\c1cc(C)ccn1)[C@@H]1C[C@@H]2O[C@]2(C)CCC[C@H](C)[C@H](O)[C@@H](C)C(=O)C(C)(C)[C@@H](O)CC(=O)O1 | 0.0001 | 0.0001 | 0.00036 | 0.0001 | 0.00036 | TP [4]: 90.3% |
| O=C(NCCSSCCNC(=O)/C(Cc1ccc(O)c(Br)c1)=N/O)/C(Cc1ccc(O)c(Br)c1)=N/O [PSAMMAPLIN A] |  |  |  |  |  | MIC [7]: 4.85 ug m/L |
| OCCCCCNCC1OC(OCCc2cc3ccccc3[nH]2)C(OCc2ccccc2)CC1OCc1ccccc1 (stereo unspecified) |  |  |  |  |  | IC50 [8]: 10 µM |
| NCCCCCOC[C@@H]1O[C@@H](OCCc2cc3ccccc3[nH]2)[C@@H](OCc2ccccc2)[C@@H](OCc2ccccc2)[C@@H]1OCc1ccccc1 |  |  |  |  |  | IC50 [8]: 15 µM |
| CCNC1COC(OC2C(OC)OC(C)C(NOC3CC(O)C(SC(=O)c4c(C)c(Cl)c(OC5OC(C)C(O)C(OC)C5O)c(OC)c4OC)C(C)O3)C2O)CC1OC (stereo unspecified) |  |  |  |  |  | K obs [9]: 32 µM |
| OCCCCCCNCC1OC(OCCc2cc3ccccc3[nH]2)C(OCc2ccccc2)CC1OCc1ccccc1 (stereo unspecified) |  |  |  |  |  | IC50 [8]: 34 µM |
| C/C(=C\c1csc(C)n1)[C@@H]1C[C@@H]2O[C@]2(C)CCC[C@H](C)[C@H](O)[C@@H](C)C(=O)C(C)(C)[C@@H](O)CC(=O)O1 [PATUPILONE] | 0.00031 | 0.00031 | 0.001 | 0.00013 | 0.001 | TP [4]: 98% |
| NCCCCCCOCC1OC(OCCc2cc3ccccc3[nH]2)C(OCc2ccccc2)CC1OCc1ccccc1 (stereo unspecified) |  |  |  |  |  | IC50 [8]: 6.6 µM |
| CCNC1COC(OC2C(O[C@H]3C#C/C=C\C#C[C@@](C)(O)C(=C/CSSSC)/C3=C(\NC(=O)OC)C(C)=O)OC(C)C(NOC3CC(O)C(SC(=O)c4c(C)c(I)c(OC5OC(C)C(O)C(OC)C5O)c(OC)c4OC)C(C)O3)C2O)CC1OC (stereo partly specified) |  |  |  |  |  | K obs [9]: 0.135 µM |
| NCCCCCOCC1CC(OCc2ccccc2)C(OCc2ccccc2)C(OCCc2cc3ccccc3[nH]2)O1 (stereo unspecified) |  |  |  |  |  | IC50 [8]: 47 µM |
| CC(=O)OC1C(=O)[C@@]2(C)[C@H]([C@H](OC(=O)c3ccco3)[C@]3(O)C[C@H](OC(=O)[C@H](O)[C@@H](NC(=O)c4ccccc4)c4ccccc4)C(C)=C1C3(C)C)[C@]1(OC(C)=O)CO[C@@H]1C[C@@H]2O (stereo partly specified) |  |  |  |  |  | IC50 ([10]; Homo sapiens, OVCAR-3): 0.0451 µM; IC50 ([10]; ovcar-3): 0.045 µM |
| CC(=O)O[C@@H]1C2=C(C)[C@@H](OC(=O)[C@H](O)[C@@H](NC(=O)c3ccccc3)c3ccccc3)C[C@@](O)([C@@H](OC(=O)c3ccccc3)c3ccccc3[C@H]1OC(C)=O)C2(C)C |  |  |  |  |  | IC50 ([10]; ovcar-3): 0.028 µM and 0.28 µM |
| CCNC1COC(OC2C(OC)OC(C)C(NOC3CC(O)C(SC(=O)c4c(C)c(F)c(OC5OC(C)C(O)C(OC)C5O)c(OC)c4OC)C(C)O3)C2O)CC1OC (stereo unspecified) |  |  |  |  |  | K obs [9]: 44 µM |
| C/C(=C\c1csc(C)n1)[C@@H]1C[C@@H]2C[C@@H]2CCC[C@H](C)[C@H](O)[C@@H](C)C(=O)C(C)(C)[C@@H](O)CC(=O)O1 | 0.002 | 0.002 | 0.009 | 0.00025 | 0.009 |  |
| CC(=O)OC1C(=O)[C@@]2(C)[C@H]([C@H](OC(=O)c3ccc4ccccc4c3)[C@]3(O)C[C@H](OC(=O)[C@H](O)[C@@H](NC(=O)c4ccccc4)c4ccccc4)C(C)=C1C3(C)C)[C@]1(OC(C)=O)CO[C@@H]1C[C@@H]2O (stereo partly specified) |  |  |  |  |  | IC50 ([10]; ovcar-3): > 11000 µM |
| CSc1nc(/C=C(\C)[C@@H]2C/C=C\CCC[C@H](C)[C@H](O)[C@@H](C)C(=O)C(C)(C)[C@@H](O)CC(=O)O2)cs1 | 0.028 | 0.028 | 0.022 | 0.009 | 0.022 | TP [4]: 92% |
| NCCCCCOCC1OC(OCCc2cc3ccccc3[nH]2)CC(OCc2ccccc2)C1OCc1ccccc1 (stereo unspecified) |  |  |  |  |  | IC50 [8]: 35 µM |
| C/C(=C\c1ccccn1)[C@@H]1C[C@@H]2O[C@]2(C)CCC[C@H](C)[C@H](O)[C@@H](C)C(=O)C(C)(C)[C@@H](O)CC(=O)O1 | 0.00015 | 0.00015 | 0.001 | 0.0001 | 0.001 | TP [4]: 79.5% |
| C/C(=C\c1ccc(C)cn1)[C@@H]1C[C@@H]2C[C@H]2CCC[C@H](C)[C@H](O)[C@@H](C)C(=O)C(C)(C)CCC(=O)O1 | 0.0014 | 0.0014 | 0.0059 | 0.0006 | 0.0059 |  |
| CCNC1COC(OC2C(OC)OC(C)C(NOC3CC(O)C(SC(=O)c4c(C)cc(OC5OC(C)C(O)C(OC)C5O)c(OC)c4OC)C(C)O3)C2O)CC1OC (stereo unspecified) |  |  |  |  |  | K obs [9]: 180 µM |
| Cc1cccc(C)c1SSCCNC(=O)/C(Cc1cc(F)cc(F)c1)=N/O |  |  |  |  |  | MIC [7]: 0.28 ug m/L |
| C/C(=C\c1csc(C)n1)[C@@H]1C[C@@H]2O[C@]2(CF)CCC[C@H](C)[C@H](O)[C@@H](C)C(=O)C(C)(C)[C@@H](O)CC(=O)O1 | 0.0002 | 0.0002 | 0.0004 | 0.0002 | 0.0004 | TP [4]: 93% |
| C/C(=C\c1ccc(C)cn1)[C@@H]1C[C@@H]2C[C@@]2(C)CCC[C@H](C)[C@H](O)[C@@H](C)C(=O)C(C)(C)CCC(=O)O1 | 0.0056 | 0.0056 | 0.0109 | 0.00174 | 0.0109 |  |

— ChEMBL document CHEMBL1143652, “Joys of molecules. 2. Endeavors in chemical biology and medicinal chemistry” (J Med Chem, 2005)
